From ChEMBL document CHEMBL2331366, “Bioactive indole alkaloids and phenyl ether derivatives from a marine-derived Aspergillus sp. Fungus” (J Nat Prod, 2013) come the findings set out here.

Broadly, the MIC is the least concentration at which growth counts as inhibited. For orientation: IC50 means the concentration needed to halve the response being measured.

≈ marks a conversion by molar mass, not a printed value. Calls of active or inactive are those of the source. The calls are words filed in the database; no cut-off is given here. Bounds are passed on as bounds.

For one assay, the system named is Staphylococcus aureus. Kind of assay: Antibacterial activity against Staphylococcus aureus ATCC 27154 assessed as growth inhibition. It counts as functional. The procedure, abridged: (§1)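 In vitro antibacterial test against each listed strain. Activity is reported as MIC (μM), with ciprofloxacin as the positive control.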
In the next assay the test system is Pseudomonas putida. Kind of assay: Antibacterial activity against Pseudomonas putida ATCC 17848 assessed as growth inhibition. It counts as functional. The procedure, abridged: as §1
In a further assay the test system is Vibrio anguillarum. Kind of assay: Antibacterial activity against Vibrio anguillarum ATCC 19019 assessed as growth inhibition. The assay is classed as functional. In short, it runs like this: as §1
The subject of another assay is Vibrio parahaemolyticus. Kind of assay: Antibacterial activity against Vibrio parahaemolyticus ATCC 17802 assessed as growth inhibition. It counts as functional. The procedure, abridged: as §1
The subject of assay [1] is Staphylococcus epidermidis. Briefly: Antibacterial activity against Staphylococcus epidermidis ATCC 12228 assessed as growth inhibition. It counts as functional. The procedure, abridged: as §1
The subject of another assay is K562. Kind of assay: Cytotoxicity against human K562 cells assessed as inhibition of cell viability by MTT assay. The assay is classed as functional, cell-based.
The next assay concerns Micrococcus. Kind of assay: Antibacterial activity against Micrococcus tetragenus ATCC 13623 assessed as growth inhibition. The assay is classed as functional, organism-based. The procedure, abridged:
as §1

In another assay the test system is Bacillus cereus. Briefly: Antibacterial activity against Bacillus cereus ACCC 11077 assessed as growth inhibition. The assay is classed as functional, organism-based. The procedure, abridged:
as §1

The next assay has as its system Escherichia coli. Kind of assay: Antibacterial activity against Escherichia coli ATCC 25922 assessed as growth inhibition. It counts as functional, organism-based. In short, it runs like this: as §1
The next assay has as its system HL-60. Kind of assay: Cytotoxicity against human HL60 cells assessed as inhibition of cell viability by MTT assay. It counts as functional, cell-based. For orientation: Tetrazolium assays rely on reduction of a dye to a coloured formazan, in cell work by metabolically active cells.
The subject of assay [2] is Staphylococcus epidermidis. Kind of assay: Ratio of ciprofloxacin MIC to compound MIC for Staphylococcus epidermidis ATCC 12228. It counts as functional.

For the compound `COC(=O)c1c(C)c(Br)c(Oc2c(Br)c(C)c(Br)c(O)c2Br)c(Br)c1O`, the MIC in the assay with Staphylococcus aureus is 100 µM (≈ 68.3 µg/mL); in the assay on Pseudomonas putida, over 100 µM; in the assay with Vibrio anguillarum, 9.23 µM (≈ 6.3 µg/mL); in the assay with Vibrio parahaemolyticus, over 100 µM; in assay [1] it was 100 µM (≈ 68.3 µg/mL).

As for `C=CC(C)(C)[C@]1(C[C@@H]2NC(=O)C3=CCCN3C2=O)C(=O)Nc2c1ccc1c2C=CC(C)(C)O1` [DEHYDRONOTOAMIDE C], the “growth inhibition (GI)” value in the assay with Staphylococcus aureus, in the assay with Micrococcus, with Bacillus cereus, with Escherichia coli, in the assay on Pseudomonas putida and in the assay on Vibrio anguillarum was “inactive” throughout. The “growth inhibition (GI)” value (with Vibrio parahaemolyticus; in [1]) was “inactive” each time. For the same compound, the IC50 with K562 and in the assay on HL-60 was over 10 µM throughout.

For `C=CC(C)(C)[C@]1(C[C@@H]2NC(=O)[C@@]3(O)CCCN3C2=O)C(=O)Nc2c1ccc1c2C=CC(C)(C)O1`, the “growth inhibition (GI)” value in the assay with Staphylococcus aureus, in the assay with Micrococcus, with Bacillus cereus, in the assay with Escherichia coli, in the assay with Pseudomonas putida and in the assay with Vibrio anguillarum was “inactive” each time. The “growth inhibition (GI)” value (with Vibrio parahaemolyticus; in [1]) was “inactive” throughout. Moreover, the IC50 in the assay with K562 and in the assay with HL-60 was over 10 µM throughout.

Regarding `C=CC(C)(C)[C@]1(C[C@@H]2NC(=O)[C@]3(OC)CCCN3C2=O)C(=O)Nc2c1ccc1c2C=CC(C)(C)O1` [NOTOAMIDE Q], the “growth inhibition (GI)” value with Staphylococcus aureus, in the assay with Micrococcus, with Bacillus cereus, in the assay with Escherichia coli, in the assay with Pseudomonas putida and in the assay on Vibrio anguillarum was “inactive” throughout. In addition, the “growth inhibition (GI)” value (in the assay on Vibrio parahaemolyticus; in assay [1]) was “inactive” in each case. The IC50 in the assay on K562 and with HL-60 was over 10 µM throughout.

As to `CCCOc1cc(C)cc(Oc2cc(C)cc(O)c2)c1`, the MIC worked out at 46 µM (≈ 12.5 µg/mL) in the assay with Staphylococcus aureus; 100 µM (≈ 27.2 µg/mL) in the assay on Pseudomonas putida; 23 µM (≈ 6.26 µg/mL) in the assay with Vibrio anguillarum; 2.87 µM (≈ 0.782 µg/mL) in the assay on Vibrio parahaemolyticus; 46 µM (≈ 12.5 µg/mL) in assay [1].

As to `COC(=O)c1c(C)cc(Oc2cc(C)cc(O)c2)cc1O`, the MIC was 10.9 µM (≈ 3.14 µg/mL) in the assay with Staphylococcus aureus; 21.7 µM (≈ 6.26 µg/mL) with Pseudomonas putida; 21.7 µM (≈ 6.26 µg/mL) in the assay with Vibrio anguillarum; 21.7 µM (≈ 6.26 µg/mL) in the assay with Vibrio parahaemolyticus; 2.71 µM (≈ 0.781 µg/mL) in assay [1]. For the same compound, the results for the IC50 in the assay on K562 and with HL-60 were 5.94 µM and over 10 µM, respectively.

Turning to `CC(=O)Oc1cc(C)cc(Oc2cc(C)cc(O)c2)c1`, the MIC in the assay on Staphylococcus aureus was over 100 µM; in the assay with Pseudomonas putida, 100 µM (≈ 27.2 µg/mL); in the assay with Vibrio anguillarum, 46 µM (≈ 12.5 µg/mL); with Vibrio parahaemolyticus, 100 µM (≈ 27.2 µg/mL); in [1], 100 µM (≈ 27.2 µg/mL).

As for `Cc1cc(O)cc(Oc2cc(C)cc(O)c2O)c1` [CORDYOL C], the MIC (with Staphylococcus aureus; with Pseudomonas putida; in the assay with Vibrio anguillarum; with Vibrio parahaemolyticus; in assay [1]) was 100 µM (≈ 24.6 µg/mL) in each case. For the same compound, the IC50 in the assay on K562 and in the assay with HL-60 was over 10 µM in each case.

With `Cc1cc(O)cc(Oc2cc(C)cc(OC(=O)c3ccccc3)c2)c1`, the MIC was over 100 µM in the assay with Staphylococcus aureus; over 100 µM with Pseudomonas putida; over 100 µM in the assay with Vibrio anguillarum; 18.7 µM (≈ 6.25 µg/mL) in the assay with Vibrio parahaemolyticus; 18.7 µM (≈ 6.25 µg/mL) in assay [1].

With `O=C(O)c1cn(C2CC2)c2cc(N3CCNCC3)c(F)cc2c1=O` [CIPROFLOXACIN], the MIC in the assay with Staphylococcus aureus was 0.78 µM (≈ 0.258 µg/mL); with Pseudomonas putida it was 0.195 µM (≈ 0.0646 µg/mL); in the assay on Vibrio anguillarum, 0.0975 µM (≈ 0.0323 µg/mL); with Vibrio parahaemolyticus, 0.195 µM (≈ 0.0646 µg/mL).

For `CC1(C)C=Cc2c(ccc3c4c([nH]c23)C(C)(C)[C@@H]2C[C@]35CCCN3C(=O)[C@@]2(C4)NC5=O)O1` [STEPHACIDIN A], the MIC with Staphylococcus aureus was over 100 µM; in the assay on Pseudomonas putida it was over 100 µM; in the assay on Vibrio anguillarum it was over 100 µM; in the assay with Vibrio parahaemolyticus, over 100 µM; in [1] it was 14.5 µM (≈ 6.26 µg/mL). Further, the IC50 in the assay on K562 and with HL-60 was over 10 µM throughout.

In the case of `Cc1cc(O)cc(Oc2cc(C)cc(O)c2)c1` [DIORCINOL], the MIC with Staphylococcus aureus turned out to be 54.3 µM (≈ 12.5 µg/mL); with Pseudomonas putida, 100 µM (≈ 23 µg/mL); in the assay with Vibrio anguillarum it was 100 µM (≈ 23 µg/mL); in the assay on Vibrio parahaemolyticus, 100 µM (≈ 23 µg/mL); in assay [1], 27.2 µM (≈ 6.26 µg/mL). Further, the IC50 in the assay with K562 and in the assay on HL-60 was over 10 µM throughout.

With `CC1(C)C=Cc2c(ccc3c2NC(=O)[C@@]32C[C@@]34NC(=O)[C@]5(CCCN5C3=O)C[C@H]4C2(C)C)O1` [NOTOAMIDE B], the “growth inhibition (GI)” value in the assay on Staphylococcus aureus, with Micrococcus, in the assay with Bacillus cereus, with Escherichia coli, in the assay on Pseudomonas putida and in the assay with Vibrio anguillarum was “inactive” throughout. Also, the “growth inhibition (GI)” value (in the assay on Vibrio parahaemolyticus; in assay [1]) was “inactive” throughout. The IC50 with K562 and in the assay on HL-60 was over 10 µM throughout.

Turning to `CCCCCOc1cc(C)cc(Oc2cc(C)cc(O)c2)c1`, the MIC in the assay with Staphylococcus aureus is 20.8 µM (≈ 6.25 µg/mL); in the assay on Pseudomonas putida it was 10.4 µM (≈ 3.12 µg/mL); in the assay with Vibrio anguillarum it was 10.4 µM (≈ 3.12 µg/mL); with Vibrio parahaemolyticus, 10.4 µM (≈ 3.12 µg/mL); in assay [1] it was 20.8 µM (≈ 6.25 µg/mL).

As to `Cc1c(Br)c(O)c(Br)c(Oc2c(Br)c(C)c(Br)c(O)c2Br)c1Br`, the MIC with Staphylococcus aureus is 1.11 µM (≈ 0.781 µg/mL); in the assay with Pseudomonas putida it was 1.11 µM (≈ 0.781 µg/mL); in the assay on Vibrio anguillarum, 1.11 µM (≈ 0.781 µg/mL); in the assay on Vibrio parahaemolyticus, 1.11 µM (≈ 0.781 µg/mL); in [1], 0.556 µM (≈ 0.391 µg/mL). Also, in [2], the Ratio is recorded as 5.

Take `COc1cc(C)cc(Oc2cc(C)cc(OC)c2OC)c1O` [CORDYOL D]: the MIC (with Staphylococcus aureus; in the assay with Pseudomonas putida; in the assay on Vibrio anguillarum; in the assay on Vibrio parahaemolyticus; in assay [1]) was over 100 µM in each case. For the same compound, the IC50 in the assay with K562 and with HL-60 was over 10 µM each time.

In the case of `C=CC(C)(C)[C@]1(C[C@@H]2NC(=O)[C@@H]3CCCN3C2=O)C(=O)Nc2c1ccc1c2C=CC(C)(C)O1` [NOTOAMIDE C], the “growth inhibition (GI)” value in the assay on Staphylococcus aureus, with Micrococcus, in the assay on Bacillus cereus, in the assay on Escherichia coli, with Pseudomonas putida and in the assay with Vibrio anguillarum was “inactive” in each case. The “growth inhibition (GI)” value (in the assay on Vibrio parahaemolyticus; in [1]) was “inactive” each time. Also, the IC50 in the assay with K562 and in the assay with HL-60 was over 10 µM throughout.

In the case of `COc1cc(C)cc(Oc2cc(C)cc(OC)c2O)c1O`, the MIC with Staphylococcus aureus was 100 µM (≈ 29 µg/mL); in the assay with Pseudomonas putida, over 100 µM; in the assay on Vibrio anguillarum, 100 µM (≈ 29 µg/mL); with Vibrio parahaemolyticus it was over 100 µM; in assay [1], over 100 µM. In addition, the IC50 in the assay on K562 and with HL-60 was over 10 µM in each case.

For the compound `CC(=O)Oc1cc(C)cc(Oc2cc(C)cc(OC(C)=O)c2)c1`, the MIC (in the assay with Staphylococcus aureus; with Pseudomonas putida; in the assay with Vibrio anguillarum; in the assay with Vibrio parahaemolyticus; in assay [1]) was over 100 µM each time.

Regarding `COc1cc(C)cc(Oc2cc(C)cc(O)c2)c1` [CORDYOL E], the MIC turned out to be 51.2 µM (≈ 12.5 µg/mL) in the assay on Staphylococcus aureus; 51.2 µM (≈ 12.5 µg/mL) in the assay with Pseudomonas putida; 25.6 µM (≈ 6.25 µg/mL) in the assay on Vibrio anguillarum; 51.2 µM (≈ 12.5 µg/mL) with Vibrio parahaemolyticus; 25.6 µM (≈ 6.25 µg/mL) in [1]. Further, the IC50 in the assay with K562 and with HL-60 was over 10 µM in each case.

For the compound `C=CC(C)(C)[C@]1(C[C@@H]2NC(=O)[C@@]3(OC)CCCN3C2=O)C(=O)Nc2c1ccc1c2C=CC(C)(C)O1`, the “growth inhibition (GI)” value in the assay on Staphylococcus aureus, with Micrococcus, in the assay on Bacillus cereus, with Escherichia coli, in the assay with Pseudomonas putida and in the assay with Vibrio anguillarum was “inactive” in each case. The “growth inhibition (GI)” value (in the assay on Vibrio parahaemolyticus; in [1]) was “inactive” in each case. Further, the IC50 in the assay on K562 and in the assay on HL-60 was over 10 µM throughout.

For `CCCCCOc1cc(C)cc(Oc2cc(C)cc(OCCCCC)c2)c1`, the MIC with Staphylococcus aureus is over 100 µM; in the assay with Pseudomonas putida, over 100 µM; in the assay on Vibrio anguillarum, over 100 µM; in the assay with Vibrio parahaemolyticus, 100 µM (≈ 37.1 µg/mL); in assay [1], over 100 µM.

As for `C=CC(C)(C)[C@]1(C[C@@H]2NC(=O)[C@]3(O)CCCN3C2=O)C(=O)Nc2c1ccc1c2C=CC(C)(C)O1` [NOTOAMIDE M], the “growth inhibition (GI)” value in the assay on Staphylococcus aureus, with Micrococcus, in the assay with Bacillus cereus, with Escherichia coli, in the assay with Pseudomonas putida and with Vibrio anguillarum was “inactive” in each case. The “growth inhibition (GI)” value (in the assay on Vibrio parahaemolyticus; in [1]) was “inactive” in each case. Also, the IC50 in the assay with K562 and in the assay with HL-60 was over 10 µM throughout.
